Most compounds without a hit are left out; they make up all but 2.9% or so of the library.
PAD4 inh = blocks human protein arginine deiminase 4; AID 485272; recombinant PAD4, RCA probe fluorescence polarization; Q9UM07; 0.41% of 330,000 active; inhibition, % at 6.36 µM;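 active means percent inhibition above a cutoff equal to the mean of all tested compounds plus 3 SD, cut at about 15% in these data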;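 further: 0% = PAD4 with RCA probe and DMSO and 100% = probe without PAD4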
Target sequence (Q9UM07 whole entry, looked up): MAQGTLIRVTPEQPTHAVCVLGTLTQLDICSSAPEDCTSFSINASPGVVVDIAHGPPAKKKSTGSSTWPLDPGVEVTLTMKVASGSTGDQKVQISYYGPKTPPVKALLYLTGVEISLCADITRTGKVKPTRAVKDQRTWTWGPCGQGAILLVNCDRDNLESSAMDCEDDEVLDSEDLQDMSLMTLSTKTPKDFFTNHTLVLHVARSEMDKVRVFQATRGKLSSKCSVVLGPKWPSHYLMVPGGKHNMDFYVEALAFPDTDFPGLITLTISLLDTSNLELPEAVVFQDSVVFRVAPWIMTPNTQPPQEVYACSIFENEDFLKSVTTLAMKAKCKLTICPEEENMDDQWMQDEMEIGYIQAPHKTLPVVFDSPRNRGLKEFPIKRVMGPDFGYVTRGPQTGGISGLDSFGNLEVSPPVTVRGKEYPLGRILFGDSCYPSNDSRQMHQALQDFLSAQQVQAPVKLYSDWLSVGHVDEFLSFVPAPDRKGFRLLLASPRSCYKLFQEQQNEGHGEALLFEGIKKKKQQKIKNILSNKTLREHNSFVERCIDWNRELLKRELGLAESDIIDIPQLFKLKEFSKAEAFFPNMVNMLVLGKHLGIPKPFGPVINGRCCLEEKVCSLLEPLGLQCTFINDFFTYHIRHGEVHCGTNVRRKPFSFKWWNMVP
ABHD4 inh = ABHD4 (mouse) inhibition, primary FP screen. Q8VD66. purified mABHD4, FP-Rh probe fluorescence polarization. inhibition, % at 8.92 µM. 0.54% of 370,000 active;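 active means inhibition exceeding the mean over every tested compound plus 3 SD, cut at about 30% in these data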;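 further: 0% = plate median of compound wells and 100% = S159A mutant with DMSO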
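Test system: mABHD4 protein; Read-out basis: % inhibition; Incubation: 45 min + 60 min at 25 °C; Repeats: single replicate; Technique: fluorescence polarization with parallel and perpendicular emission, 525/598 nm; Compound: 8.92 µM, single dose; Benchmarks: full inhibition S159A mutant plus DMSO, zero as sample-well median.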
SIAE primary = inhibitors of human sialic acid acetylesterase SIAE | Q9HAT2 | SIAE FP-Rh probe binding, fluorescence polarization | inhibition, % at 9.66 µM | 0.69% of 370,000 active | AID 1053197;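 active means inhibition above a cutoff: mean of compounds within the control limits plus 3 SD of those, cut at about 17% in these data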;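 further: 0% = plate median of compound wells and 100% = probe without SIAE protein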
TCR-CD3 inh = inhibitors of human TCR-CD3 interaction. 0.37% of 360,000 active. TAMRA-labeled TCR probe fluorescence, biochemical. inhibition, % at 9.4 µM; in the data active means inhibition above about 19%;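 further: recombinant mutant TCR 2C K166C tagged with TAMRA read by polarization; 0% = receptor in buffer alone and 100% = receptor with positive control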
PRMT1 inh = inhibitors of human PRMT1 | 1.3% of 370,000 active | recombinant PRMT1, activity-based probe fluorescence polarization | Q99873 | AID 652257 | inhibition, % at 2.79 µM;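 active means inhibition above about 21% made by adding two undisclosed values, limit read from the data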
HTRA1 inhibitor = blocks human HTRA1 serine peptidase | recombinant HTRA1, FP-rhodamine activity-based probe, fluorescence polarization | 0.5% of 340,000 active | AID 504803 | Q92743 | inhibition, % at 5.96 µM; in the data active means inhibition above about 36%;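 further: 0% = enzyme with DMSO and 100% = wells lacking enzyme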
PRMT1 confirm = confirmation of human PRMT1 inhibitors. shares compounds with PRMT1 inh. recombinant His-PRMT1, activity-based probe fluorescence polarization. inhibition, % at 2.79 µM. 42% of 3,300 active;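 active means mean inhibition across replicates above the hit cutoff derived for the earlier primary screen, cut at about 22% in these data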
* hit, by the source's call; nt = not tested or not shown.

SMILES | PAD4 inh | ABHD4 inh | SIAE primary | TCR-CD3 inh | PRMT1 inh | HTRA1 inhibitor | PRMT1 confirm
O=C(O)CCN1C(=O)/C(=C/c2ccc(-c3nc4ccccc4s3)o2)SC1=S | 0 | 27 | -10 | 9 | 69* | 8 | 23*
Cc1ccc(/C=C/C(=O)N2CCN(S(=O)(=O)c3ccc(C)c(C)c3)CC2)o1 | 0 | 7 | 6 | -6 | 37* | -5 | 52*
Cc1ccc(CSc2ccc(-c3ccco3)nn2)cc1 | -2 | 5 | 5 | 2 | 33* | -11 | 7
COC(CNC(=O)[C@H](Cc1ccccc1)NC1(C(=O)NC2CCCCC2)CCCC1)OC | nt | -8 | -5 | nt | -2 | nt | nt
CCOC(=O)NC1(NC(C)C)Oc2ccccc2O1 | -2 | 15 | 6 | 3 | 11 | 11 | nt
CCOc1ccc(C=Nn2c(-c3cccc(OC(C)C)c3)n[nH]c2=S)cc1 | nt | -6 | 1 | nt | 29* | nt | 10
Cc1ccc(NC(=S)NCC23C=CC(O2)C2C(=O)N(c4ccc(C)cc4)C(=O)C23)cc1 (stereo not given) | -5 | -13 | -5 | -6 | 91* | -14 | 50*
CC(=O)c1cc(-c2cc3ccccc3o2)c(=O)n2c1CCC2 | nt | 4 | -4 | nt | 0 | nt | nt
CCOc1ccc(CNC(=O)c2ccc3c(c2)N(CC)CCS3)cc1 | 1 | 8 | 6 | 3 | 25* | -3 | -1
COc1ccc(N/C=C2\CCc3ccccc3C2=O)cc1 | 6 | 20 | 11 | 2 | 59* | 7 | 44*
O=C(N/N=C/c1ccc(-c2ccccc2[N+](=O)[O-])o1)c1cccnc1 | 5 | 4 | 0 | 0 | 1 | 2 | nt
CCN(C(=O)C=Cc1ccco1)c1ccccc1 | nt | -5 | 0 | -8 | 31* | -1 | 6
COC(=O)[C@]12C[C@H](CC(=O)N3CCC(c4ccccc4)CC3)C(=O)N(Cc3ccco3)C1=C[C@H](COCc1ccccc1)O[C@@H]2C | nt | -5 | -5 | nt | 7 | nt | nt
Cc1ccc(C2=NN=C(NC(=O)C(F)(F)F)SC2)cc1 | nt | 7 | 2 | 0 | 58* | 1 | 61*
Cc1cc(C)c2c(=O)n(CC(=O)NC3CCCC3)sc2n1 | 4 | 21 | 12 | 0 | 83* | 2 | 89*
CC[n+]1c(/C=C2/C=C(C)CC(C)C2)sc2ccccc21 (stereo not given) | -8 | 9 | 4 | -12 | 28* | -2 | 13
Cc1ccc(OCc2nnc(SCC(=O)Nc3ncc(C)s3)o2)cc1 | -1 | 5 | 1 | 1 | 30* | -6 | 2
CCCc1cc(-c2ccc3c(c2)COc2c4ccccc4nn2-3)on1 | -3 | 13 | 4 | -5 | 2 | -19 | nt
O=[N+]([O-])c1cc2cccnc2c2ncccc12 | -7 | 1 | -5 | -10 | -1 | nt | nt
O=c1c2cc(F)ccc2sn1-c1ccccc1Cl | nt | 4 | 7 | 2 | 61* | -1 | 95*
COC(=O)c1ccc(C)c(NC(=O)CSc2sc3c(O)cc(=O)[nH]c3c2C#N)c1 | -6 | -1 | -3 | 12 | 49* | -15 | 10
Cc1ccc(-n2c(SCC(=O)NN=Cc3ccc(-c4ccccc4)cc3)nnc2-c2ccccc2)cc1 | nt | -1 | 5 | nt | 0 | nt | nt
CC(C)(C)n1nnnc1C(c1ccncc1)N1CCN(c2ccc(O)cc2)CC1 (stereo not given) | -3 | 24 | 2 | -3 | 27* | 4 | 4
CCCCNC(=O)NCCCN1CCN(c2ccc(F)cc2)CC1 | nt | 7 | 2 | nt | 0 | nt | nt
O=C(NN1C(=O)/C(=C/c2cccs2)SC1=S)c1ccccc1 | -5 | nt | nt | nt | nt | -6 | nt
SMILES | PAD4 inh | ABHD4 inh | SIAE primary | TCR-CD3 inh | PRMT1 inh | HTRA1 inhibitor | PRMT1 confirm
CCN1CC=C2C(C#N)=C(N)C(C#N)(C#N)[C@H](c3cccc(OC)c3OC)[C@H]2C1 | -1 | 9 | 1 | 2 | 37* | 6 | 10
CC1=C[C@@H]2[C@H]3C(=O)N(Cc4ccccc4)C(=O)[C@H]3[C@@H]1[C@@H]1O[C@@]3(C(=O)N(C)c4ccccc43)C3=C(CCCC3=O)N21 | nt | -1 | -5 | 2 | -4 | nt | nt
O=C(CCSC1=NCCCN1)c1ccc(F)cc1 | nt | -4 | -6 | 6 | 31* | -5 | 47*
CCOC(=O)c1ccc(NC(=O)CSCc2ccco2)cc1 | -1 | -8 | -10 | -2 | 82* | -6 | 84*
COc1cccc(-c2ccc(C#N)c(=O)[nH]2)c1 | 1 | -4 | 0 | 1 | -3 | 3 | nt
O=C(O)c1ccc(NNC(=S)Nc2cc(C(F)(F)F)ccc2Cl)cc1 | -8 | -8 | -1 | 2 | 27* | 1 | 12
O=S1(=O)c2ccc(N3CCSCC3)cc2Oc2ccccc2CN1Cc1cn(Cc2ccc(F)cc2)nn1 | nt | -5 | -6 | nt | -3 | nt | nt
CC(C)(C)C(=O)c1c(N)[nH]c(C(=O)c2ccccc2)c1-c1ccc([N+](=O)[O-])cc1 | nt | 6 | 3 | 7 | 3 | nt | nt
CC(C)(C)N(Cc1cn(Cc2ccccc2)nn1)S(=O)(=O)c1ccc(F)cc1Br | nt | -4 | -2 | nt | -4 | nt | nt
O=C(NC1CCCCN(Cc2cccc(Cl)c2)C1=O)c1ccc(-c2ccccc2)cc1 (stereo not given) | nt | 0 | -1 | nt | -2 | nt | nt
O=C(CCl)Nc1ccc(C(=O)NCC2COc3ccccc3O2)cc1 (stereo not given) | nt | 1 | 0 | nt | -6 | nt | nt
C=CCN1C(C(=O)OC)CN(Cc2cn(Cc3ccc(F)cc3)nn2)CCS1(=O)=O (stereo not given) | nt | 2 | 0 | nt | -6 | nt | nt
CCOc1ccc(C(=S)N2CCN(C)CC2)cc1 | 0 | 9 | -1 | 1 | 28* | 6 | 33*
Cc1ccc(S(=O)(=O)N2CCSC2c2ccco2)cc1 (stereo not given) | -3 | -5 | -3 | -1 | 31* | 5 | 8
Cc1cccc(-c2n[nH]c(=S)n2/N=C/C=C/c2ccco2)c1 | 1 | 22 | 5 | 14 | 46* | 33 | 11
CCc1c(O)nc(SCC(=O)Nc2ccc(Br)cc2)n(-c2ccc(C)cc2)c1=O | -7 | 3 | 1 | -7 | 45* | -16 | 33*
C=CCN1[C@H](CC(C)C)COc2cc(N3CCSCC3)ccc2S1(=O)=O | nt | -1 | 0 | nt | 7 | nt | nt
CCOc1cccc(N2C(=O)CC(NCc3ccc(S(N)(=O)=O)cc3)C2=O)c1 (stereo not given) | 1 | -3 | -9 | 2 | 46* | 2 | -1
COc1cccc(Cn2cc(COC(=O)NCC(C)C)nn2)c1 | nt | 0 | 8 | nt | -1 | nt | nt

Screening results deposited in PubChem BioAssay by The Scripps Research Institute Molecular Screening Center.
